From PubChem BioAssay
In the library only some 3.5% were active in any assay of this set; here they are far more common.
MrgX1 antag: antagonists of human MrgX1 receptor, primary screen, HEK293 cells, Fluo-4 calcium flux | AID 588676, 2011 | BAM8-22 antagonism; hits give low values | B-score at 10 µM | 1.3% of 310,000 active;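 active = calcium-response B-score plate-corrected more than 3 library SD below zero, starting fluorescence within 5 deviations, no agonist response on first addition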;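 note: peak minus trough fluorescence over baseline after final BAM8-22 challenge near maximal dose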
RGS4 pot: RGS4 potentiators or activators, primary screen, cell-based, HEK293 M3R inducible RGS4, calcium flux | carbachol calcium flux Fluo4; hits give low values | AID 463111, 2010 | B-score at 10 µM | 0.92% of 310,000 active;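 active = B-score of the integrated calcium signal more than 4 SD below the library mean, with starting fluorescence not abnormally high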;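 note: negative B-score means reduced calcium response which marks RGS4 activation or potentiation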
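test system = HEK293 cells with stable M3R and inducible RGS4 | schedule = recording 10 s baseline at 1 Hz, 100 s post-agonist | technique = Fluo4-AM (2 µM) calcium-flux fluorescence, kinetic read | measure = Agonist-evoked peak-minus-minimum fluorescence over baseline, integrated ratio, B score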
RGS4 inh: RGS4 inhibitors, primary screen, cell-based, HEK293 M3R inducible RGS4, calcium flux | Regulator of G-protein signaling 4 (Homo sapiens), P49798 | Fluo-4 calcium flux; hits give high values; triggered by carbachol at its EC20 | B-score at 10 µM | 0.45% of 310,000 active;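 active = B-score, a plate-corrected calcium signal, over three deviations above library mean, with baseline fluorescence within five deviations of library mean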;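 note: RGS4 expression induced by doxycycline in cells with stable M3 receptor; B-score is computed from the integrated fluorescence ratio over baseline after carbachol; higher B-score means a larger calcium signal and so more RGS4 inhibition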
Target sequence (P49798 whole entry, looked up): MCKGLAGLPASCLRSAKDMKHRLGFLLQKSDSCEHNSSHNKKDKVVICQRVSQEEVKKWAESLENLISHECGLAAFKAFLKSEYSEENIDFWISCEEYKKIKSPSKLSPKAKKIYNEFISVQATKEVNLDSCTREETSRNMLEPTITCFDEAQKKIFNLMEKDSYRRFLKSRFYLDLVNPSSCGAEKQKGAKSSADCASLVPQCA
MrgX1 agonist: agonists of human MrgX1 receptor, primary screen, HEK293 cells, Fluo-4 calcium flux; Fluo-4 calcium fluorescence, agonist mode; hits give high values; B-score at 10 µM; 0.44% of 310,000 active;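 active = calcium response B-score plate-corrected fluorescence ratio at least 3 library SD, with starting fluorescence B-score inside 5 SD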
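Assay system: MrgX1-expressing HEK293 cells / Amount: fifteen thousand cells per well / Doses: test compound in the initial addition of three / Timing: cells plated overnight, dye loaded 0.5 h 37 °C, 0.5 h room temperature / Technique: kinetic calcium dye fluorescence, Fluo-4 NW / Control set: positive and negative controls per plate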
MrgX1 PAM: positive allosteric modulators of MrgX1, primary screen, HEK293 cells, Fluo-4 calcium flux | Mas-related G-protein coupled receptor member X1 (Homo sapiens), Q96LB2 | B-score at 10 µM | 0.63% of 310,000 active | FDSS; hits give high values;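 active = plate-corrected calcium response at least 3 library SD above typical, normal starting fluorescence, not activating the receptor alone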;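 note: compound read alongside a low EC10 to EC30 dose of BAM8-22 agonist; peak minus trough fluorescence over baseline measured at the second addition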
RGS4 act valid: reduced carbachol calcium response, RGS4-induced M3R cells, confirmation, RGS4 activator project, cell-based, HEK293 M3R/RGS4 inducible, calcium flux, duplicate; shares compounds with RGS4 pot; carbachol calcium flux Fluo4; inhibition, % at 10 µM; 89% of 1,100 active; AID 602282, 2012;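 active = inhibition above 3 SD of the buffer control wells, cut at about 41% in these data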;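 note: signal is the integrated peak-minus-minimum Fluo4 fluorescence over baseline ratio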
M3R Ca counter: counter-screen for RGS4 activators: effect in non-induced cells; shares compounds with RGS4 pot; HEK293 M3R non-induced RGS4, Fluo4 calcium flux; after carbachol challenge at its EC90; inhibition, % at 10 µM; 82% of 1,100 active; AID 602283;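 active = inhibition exceeding 3 SD of buffer-only control wells, cut at about 26% in these data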;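 note: percent drop in integrated peak-minus-baseline over baseline Fluo4 ratio after carbachol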
* hit, by the source's call; i = inactive; · = no result given; ! = a repeat was not active.

SMILES | MrgX1 antag | RGS4 pot | RGS4 inh | MrgX1 agonist | MrgX1 PAM | RGS4 act valid | M3R Ca counter
C=CCOc1ccc(C(c2c(C)n(C)n(-c3ccccc3)c2=O)c2c(C)n(C)n(-c3ccccc3)c2=O)cc1 | i | i | i | i | i | · | ·
CC1CCC(C(C)C)C(OC(=O)Cn2c(-c3ccc(Br)cc3)[n+](C)c3ccccc32)C1 (stereo not given) | -5.97*! | -11.4* | i | i | i | 93.5* | 81.3*
CCCC(O)(CCN1CCOCC1)c1ccc(Br)cc1 (stereo not given) | i | -9.04* | i | i | i | 91.0* | 78.3*
CC(C)(C)C1CCc2c(C(=O)N/N=C/c3cccs3)csc2C1 (stereo not given) | i | i | i | i | i | · | ·
CC1=NN(c2ccccc2)C(=O)/C1=C/c1cccc(C)c1 | i | i | i | i | i | · | ·
COc1ccc(C)cc1S(=O)(=O)N1CCC(C(=O)NC2CCCC2)CC1 | i | -8.09* | i | i | i | 0.0 | 0.0
O=C(Nc1ccccc1Br)c1ccc(N2CCCC2=O)cc1 | i | i | i | i | i | · | ·
O=C(NCc1ccccc1)c1ccc(C2SCC(=O)N2Cc2ccccc2)cc1 (stereo not given) | i | -7.9* | i | i | i | 88.0* | 55.3*
COC(=O)Nc1cc(C(=O)c2ccc(Cl)cc2Cl)c[nH]1 | i | i | i | i | i | · | ·
CN1CCC(Oc2ccc(Sc3ccccc3)cc2)CC1 | i | -8.21* | i | i | i | 86.0* | 41.3*
CN(CC(=O)Nc1ccc(C#N)cc1)Cc1ccc(Cl)c(Cl)c1 | i | -8.65* | i | i | i | 91.5* | 95.3*
O=C(NC(=S)Nc1ccccc1N1CCN(C(=O)c2ccccc2)CC1)c1ccccc1F | i | -7.98* | i | i | i | 68.0* | 0.0
COc1cnn(-c2ccc(Br)cc2)c(=O)c1SCc1ccccc1 | i | i | i | i | i | · | ·
COC(=O)C1=C(C)OC(N)=C(C#N)C1c1ccco1 (stereo not given) | i | i | i | i | i | · | ·
COc1nccc(Nc2ccccc2)c1C#N | i | · | · | i | i | · | ·
Oc1[nH]c2ccc(Br)cc2c1N=Nc1ccc(C(F)(F)F)cn1 | i | i | i | i | i | · | ·
CS(=O)(=O)c1ccc2nc(NC(=O)c3ccc(Cn4cc(Br)cn4)o3)sc2c1 | i | -8.81* | i | i | i | 63.0* | 0.0
Cc1nc2c(C#N)cnn2c2c1CCN(Cc1ccccc1)N2C | i | i | i | i | i | · | ·
CCN1CCN(c2ncnc3scc(-c4ccc(C)cc4)c23)CC1 | i | i | i | i | i | · | ·
CN(C)C(=O)CSc1nnc(-c2cc(-c3cccs3)nc3ccccc23)o1 | i | -8.28* | i | i | i | 76.0* | 45.3*
COc1ccc(C(C[N+](=O)[O-])c2c(C)cc3ccccn23)cc1 (stereo not given) | i | i | i | i | i | · | ·
COc1ccc(NC(=S)NNC(=O)Cn2nc(C(F)F)cc2C(F)F)cc1 | i | i | i | i | i | · | ·
CCCCCCCn1ccc(=N)cc1 | i | -9.2* | i | i | i | 69.0* | 29.8*
CCOc1cccc(C(=O)NC(=S)Nc2ccc(N3CCN(CC)CC3)cc2)c1 | i | -11* | i | i | i | 92.0* | 86.8*
N=C1C(c2nc3ccccc3s2)=C(O)CN1Cc1ccco1 | i | i | i | i | i | · | ·
